Article PMC4828293 (Bioorganic & medicinal chemistry, 2015)
“Also recorded” adds a separate entry of the source. Like-named read-outs stand apart in the source and are kept apart here. One block for each molecule: values may come before it.

Columns and labels:
[1] = tested on: SK-OV-3 (ovarian); experiment: SRB cytotoxicity assay, SK-OV-3; assay type: cell-based, human; details: SK-OV-3, 48 h, read-out: GI50 (μM) SRB assay SK-OV-3
Method in brief: (§1)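 Serial dilutions of the test compound were added to the cells for 48 h. Cells were then fixed with trichloroacetic acid, washed, dried and stained with sulforhodamine B. The dye was solubilised and read at 540 nm, normalised to 630 nm.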

[2] = tested on: NCI-H460 (lung); experiment: SRB cytotoxicity assay, NCI-H460; assay type: cell-based, human; details: NCI-H460, 48 h, read-out: GI50 (μM) SRB assay NCI-H460
Method in brief: as §1

[3] = tested on: DU-145 (prostate); experiment: SRB cytotoxicity assay, DU-145; assay type: cell-based, human; details: DU-145, 48 h, read-out: GI50 (μM) SRB assay DU-145
Method in brief: as §1

[4] = tested on: tubulin; experiment: Inhibition of [3H]colchicine binding to tubulin; details: 1.0 μM tubulin, 5.0 μM [3H]colchicine
[5] = tested on: human cancer cell lines [SK-OV-3 (ovarian), NCI-H460 (lung), and DU-145 (prostate)]; experiment: SRB cytotoxicity assay, panel of three human cancer cell lines; assay type: cell-based; details: read-out: GI50 against two of the three cell lines
Method in brief: as §1

[6] = target: purified bovine brain tubulin (Bos taurus, UniProt P81947+Q6B856); details: read-out: Inhibition of tubulin polymerization IC50 (μM) ± SD; cited from earlier work
[7] = tested on: MDA-MB-231-luc orthotopic human tumor xenografts; experiment: In vivo dynamic bioluminescence imaging; parameters: species or system SCID mice
Method in brief: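 Female SCID mice carried orthotopic mammary fat pad tumors grown from […] MDA-MB-231-Luc cells (stable lentiviral firefly luciferase) in 30% Matrigel, used at about 5 mm diameter. Under 2% isoflurane in O2, mice received D-luciferin 120 mg/kg in saline SC at the fore-back neck, and BLI images were taken over 35 min. The test compound (20, 30 or 40 mg/kg), saline, or CA4P 120 mg/kg was given IP immediately after baseline. BLI was repeated with fresh luciferin at 4 and 24 h, and light intensity-time curves were analysed.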

[8] = tested on: breast tumor bearing SCID mice; experiment: Acute toxicity in breast tumor bearing SCID mice; assay type: in vivo; details: IP administration of saline solutions, doses up to 40 mg/kg

Chain of purified bovine brain tubulin (P81947 whole entry): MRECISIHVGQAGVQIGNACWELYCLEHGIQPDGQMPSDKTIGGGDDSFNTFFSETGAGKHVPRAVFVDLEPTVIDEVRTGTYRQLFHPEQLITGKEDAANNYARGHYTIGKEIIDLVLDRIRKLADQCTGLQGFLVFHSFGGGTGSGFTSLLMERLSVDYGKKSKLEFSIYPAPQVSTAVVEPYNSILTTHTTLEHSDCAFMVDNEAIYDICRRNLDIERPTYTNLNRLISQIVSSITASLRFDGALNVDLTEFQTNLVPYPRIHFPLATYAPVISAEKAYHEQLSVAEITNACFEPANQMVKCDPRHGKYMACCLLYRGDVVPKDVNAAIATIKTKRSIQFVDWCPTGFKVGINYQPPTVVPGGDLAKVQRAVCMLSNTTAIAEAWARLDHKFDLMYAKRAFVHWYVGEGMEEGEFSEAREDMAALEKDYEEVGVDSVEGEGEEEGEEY
Chain of purified bovine brain tubulin (Q6B856 whole entry): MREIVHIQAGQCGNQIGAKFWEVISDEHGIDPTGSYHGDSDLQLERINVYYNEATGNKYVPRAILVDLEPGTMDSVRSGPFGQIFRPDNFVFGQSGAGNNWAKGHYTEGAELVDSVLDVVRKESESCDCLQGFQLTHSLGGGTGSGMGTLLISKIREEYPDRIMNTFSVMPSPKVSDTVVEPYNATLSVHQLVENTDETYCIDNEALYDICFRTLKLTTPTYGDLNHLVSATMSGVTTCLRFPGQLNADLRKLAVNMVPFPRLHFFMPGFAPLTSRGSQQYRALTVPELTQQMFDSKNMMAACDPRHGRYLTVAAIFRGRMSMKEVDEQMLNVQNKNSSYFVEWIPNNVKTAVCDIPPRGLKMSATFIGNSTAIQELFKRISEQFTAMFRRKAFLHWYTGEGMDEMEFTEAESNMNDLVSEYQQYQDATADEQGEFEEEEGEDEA

Compound: COc1ccc2c(c1OC)CCCC=C2c1ccccc1 [Compound 28, 3,4-Dimethoxy-9-phenyl-6,7-dihydro-5H-benzo[7]annulene]
GI50 ([1]; Homo sapiens): 32.7 µM
GI50 ([2]; Homo sapiens): 37.5 µM
GI50 ([3]; Homo sapiens): 89.3 µM

Compound: COc1cc(C2=CCCCc3cc(O)ccc32)cc(OC)c1OC [Compound 68, 9-(3′,4′,5′-Trimethoxyphenyl)-6,7-dihydro-5H-benzo[7]annulen-3-ol]
GI50 ([1]; Homo sapiens): 0.527 µM
GI50 ([2]; Homo sapiens): 0.647 µM
GI50 ([3]; Homo sapiens): 1.02 µM
% Inhibition of colchicine binding ± SD ([4]; 5 μM inhibitor): 27 ± 5 (5 μM) %

Compound: COc1ccc2c(c1O)CCCC=C2c1ccccc1 [Compound 64, 3-Methoxy-9-phenyl-6,7-dihydro-5H-benzo[7]annulen-4-ol]
GI50 ([1]; Homo sapiens): 0.557 µM
GI50 ([2]; Homo sapiens): 0.652 µM
GI50 ([3]; Homo sapiens): 4.4 µM
GI50 [5]: < 1000 nM

Compound: COc1cc(C2=CCCCc3c2ccc(O)c3O)cc(OC)c1OC [Compound 70, 9-(3′,4′,5′-Trimethoxyphenyl)-6,7-dihydro-5H-benzo[7]annulene-3,4-diol]
GI50 ([1]; Homo sapiens): 0.346 µM
GI50 ([2]; Homo sapiens): 0.691 µM
GI50 ([3]; Homo sapiens): 1.53 µM

Compound: Oc1ccc2c(c1O)CCCC=C2c1cc(C(F)(F)F)cc(C(F)(F)F)c1 [Compound 66, 9-(3′,5′-Bis(trifluoromethyl)phenyl)-6,7-dihydro-5H-benzo[7]annulene-3,4-diol]
GI50 ([1]; Homo sapiens): 16.8 µM
GI50 ([2]; Homo sapiens): 25 µM
GI50 ([3]; Homo sapiens): 21.8 µM

Compound: COc1ccc(C2=CCCCc3cc(OC)ccc32)cc1 [Compound 37, 3-Methoxy-9-(4′-methoxyphenyl)-6,7-dihydro-5H-benzo[7]annulene]
GI50 ([1]; Homo sapiens): 40.7 µM
GI50 ([2]; Homo sapiens): 57.7 µM
GI50 ([3]; Homo sapiens): 68.7 µM

Compound: COc1ccc(C2=CCCCc3c2ccc(OC)c3O)cc1 [Compound 67, 3-Methoxy-9-(4′-methoxyphenyl)-6,7-dihydro-5H-benzo[7]annulen-4-ol]
GI50 ([1]; Homo sapiens): 18.4 µM
GI50 ([2]; Homo sapiens): 10.6 µM
GI50 ([3]; Homo sapiens): 8.59 µM

Compound: COc1ccc2c(c1OC)CCCC=C2c1ccc(OC)c(OC)c1OC [Compound 61, 3,4-Dimethoxy-9-(2′,3′,4′-trimethoxyphenyl)-6,7-dihydro-5H-benzo[7]annulene]
GI50 ([1]; Homo sapiens): 6.96 µM
GI50 ([2]; Homo sapiens): 10.5 µM
GI50 ([3]; Homo sapiens): 26.2 µM

Compound: COc1ccc2c(c1O)CCCC=C2c1ccc(OC)c(OC)c1OC [Compound 71, 3-Methoxy-9-(2′,3, ′4′-trimethoxyphenyl)-6,7-dihydro-5H-benzo[7]annulen-4-ol]
GI50 ([1]; average of n ≥ 3): 3.53 µM
GI50 ([2]; average of n ≥ 3): 4.24 µM
GI50 ([3]; average of n ≥ 3): 7.54 µM

Compound: COc1ccc(C2=CCCCc3c2ccc(OC)c3OC)cc1 [Compound 36, 3,4-Dimethoxy-9-(4′-methoxyphenyl)-6,7-dihydro-5H-benzo[7]annulene]
GI50 ([1]; Homo sapiens): 20.5 µM
GI50 ([2]; Homo sapiens): 33.4 µM
GI50 ([3]; Homo sapiens): 48.3 µM

Compound: COc1ccc2c(c1)CCCC=C2c1cc(OC)c(OC)c(OC)c1 [Compound 29, 3-Methoxy-9-(3′,4′,5′-trimethoxyphenyl)-6,7-dihydro-5H-benzo[7]annulene]
GI50 ([1]; Homo sapiens): 0.0516 µM
GI50 ([2]; Homo sapiens): 0.0527 µM
GI50 ([3]; Homo sapiens): 0.0619 µM
% Inhibition of colchicine binding ± SD ([4]; 1 μM inhibitor): 37 ± 5%
% Inhibition of colchicine binding ± SD ([4]; 5 μM inhibitor): 72 ± 0.8%

Compound: CCCc1c(OC)ccc2c1CCCC=C2c1cc(OC)c(OC)c(OC)c1 [Compound 32, 3-Methoxy-4-propyl-9-(3′,4′,5′-trimethoxyphenyl)-6,7-dihydro-5H-benzo[7]annulene]
GI50 ([1]; Homo sapiens): 2.96 µM
GI50 ([2]; Homo sapiens): 3.32 µM
GI50 ([3]; Homo sapiens): 6.03 µM

Compound: COc1cc(C2=CCCCc3c2ccc(OC)c3OC)cc(OC)c1OC [Compound 35, 3,4-Dimethoxy-9-(3′,4′,5′-trimethoxyphenyl)-6,7-dihydro-5H-benzo[7]annulene]
GI50 ([1]; Homo sapiens): 0.277 µM
GI50 ([2]; Homo sapiens): 0.593 µM
GI50 ([3]; Homo sapiens): 0.708 µM
% Inhibition of colchicine binding ± SD ([4]; 5 μM inhibitor): 30 ± 4%
% Inhibition of colchicine binding ± SD ([4]; 50 μM inhibitor): 56 ± 4%

% Inhibition of colchicine binding ± SD ([4]; 5 μM inhibitor): 8.5 ± 4%
% Inhibition of colchicine binding ± SD ([4]; 50 μM inhibitor): 37 ± 5%
Compound: COc1ccc2c(c1O)CCCC=C2c1cc(C(F)(F)F)cc(C(F)(F)F)c1 [Compound 65, 9-(3′,5′-Bis(trifluoromethyl)phenyl)-3-methoxy-6,7-dihydro-5H-benzo[7]annulen-4-ol]
GI50 ([1]; Homo sapiens): 4.81 µM
GI50 ([2]; Homo sapiens): 4.39 µM
GI50 ([3]; Homo sapiens): 4.92 µM

Compound: CCc1c(OC)ccc2c1CCCC=C2c1cc(OC)c(OC)c(OC)c1 [Compound 31, 4-Ethyl-3-methoxy-9-(3′,4′,5′-trimethoxyphenyl)-6,7-dihydro-5H-benzo[7]annulene]
GI50 ([1]; Homo sapiens): 0.568 µM
GI50 ([2]; Homo sapiens): 0.763 µM
GI50 ([3]; Homo sapiens): 1.51 µM
GI50 [5]: < 1000 nM

Compound: COc1ccc(/C=C\c2cc(OC)c(OC)c(OC)c2)cc1OP(=O)(O)O [CA4P, combretastatin A-4P, reference compound]
IC50 [6]: > 40 µM
GI50 ([1]; average of n ≥ 3): 0.00119 µM
GI50 ([2]; average of n ≥ 3): 0.00194 µM
reduction of BLI signal / light emission ([7]; CA4P 120 mg/kg IP in saline, 4 h): greater than 90%
reduction of BLI signal (remained depressed) ([7]; CA4P 120 mg/kg IP in saline, after 24 h): > 75%
GI50 ([3]; average of n ≥ 3): 0.00323 µM

Compound: COc1ccc(/C=C\c2cc(OC)c(OC)c(OC)c2)cc1O [CA4, combretastatin A-4, reference compound]
GI50 ([1]; Homo sapiens): 0.00455 µM
GI50 ([2]; Homo sapiens): 0.00223 µM
GI50 ([3]; Homo sapiens): 0.00327 µM
% Inhibition of colchicine binding ± SD ([4]; 1 μM inhibitor): 84 ± 3%

Compound: COc1cc(C2CCCCc3c2ccc(OC)c3OP(=O)([O-])[O-])cc(OC)c1OC.[Na+].[Na+] (centres unmarked) [Compound 73, 2-Methoxy-5-(3′,4′,5′-trimethoxyphenyl)-6,7,8,9-tetrahydro-5H-benzo[7]annulen-1-yl disodium phosphate]
GI50 ([1]; average of n ≥ 3): 0.357 µM
acute toxicity over 24 h [8]: no obvious acute toxicity
GI50 ([2]; average of n ≥ 3): 0.145 µM
effect on light emission (dynamic BLI) ([7]; 30 mg/kg, 4 h after administration): modest effect
reduction of the emitted BLI signal ([7]; 40 mg/kg IP in saline, 4 h after administration): about 50%
BLI signal recovery ([7]; 20, 30 or 40 mg/kg IP, within 24 h): generally returned to its original level; also recorded: substantial recovery
reduction of BLI signal ([7]; 20 or 30 mg/kg IP in saline, 4 h after administration): modest reduction
GI50 ([3]; average of n ≥ 3): 0.753 µM

Compound: COc1ccc2c(c1OP(=O)(O)O)CCCC=C2c1cc(C(F)(F)F)cc(C(F)(F)F)c1 [Compound 74, 9-(3′,5′-Bis(trifluoromethyl)phenyl)-3-methoxy-6,7-dihydro-5H-benzo[7]annulen-4-yl disodium phosphate]
GI50 ([1]; average of n ≥ 3): 17.2 µM
GI50 ([2]; average of n ≥ 3): 16.3 µM
GI50 ([3]; average of n ≥ 3): 17.5 µM

% Inhibition of colchicine binding ± SD ([4]; 1 μM inhibitor): 36 ± 5%
% Inhibition of colchicine binding ± SD ([4]; 5 μM inhibitor): 69 ± 3%
Compound: COc1ccc2c(c1)CCCC=C2c1ccc(OC)c(OC)c1OC [Compound 62, 3-Methoxy-9-(2′,3′,4′-trimethoxyphenyl)-6,7-dihydro-5H-benzo[7]annulene]
GI50 ([1]; Homo sapiens): 0.0432 µM
GI50 ([2]; Homo sapiens): 0.12 µM
GI50 ([3]; Homo sapiens): 0.0562 µM

Compound: COc1ccc2c(c1C)CCCC=C2c1cc(OC)c(OC)c(OC)c1 [Compound 30, 3-Methoxy-4-methyl-9-(3′,4′,5′-trimethoxyphenyl)-6,7-dihydro-5H-benzo[7]annulene]
GI50 ([1]; Homo sapiens): 0.33 µM
GI50 ([2]; Homo sapiens): 0.422 µM
GI50 ([3]; Homo sapiens): 0.644 µM
% Inhibition of colchicine binding ± SD ([4]; 5 μM inhibitor): 65 ± 0.6 (5 μM) %

Compound: COc1ccc2c(c1O)CCCCC2c1cc(OC)c(OC)c(OC)c1 (centres unmarked) [Compound 72, 2-Methoxy-5-(3′,4′,5′-trimethoxyphenyl)-6,7,8,9-tetrahydro-5H-benzo[7]annulen-1-ol]
GI50 ([1]; Homo sapiens): 0.408 µM
GI50 ([2]; Homo sapiens): 0.141 µM
GI50 ([3]; Homo sapiens): 0.57 µM
% Inhibition of colchicine binding ± SD ([4]; 1 μM inhibitor): 21 ± 0.9%
% Inhibition of colchicine binding ± SD ([4]; 5 μM inhibitor): 67 ± 0.6%

Compound: COc1ccc2c(c1OC)CCCC=C2c1cc(C(F)(F)F)cc(C(F)(F)F)c1 [Compound 34, 9-(3′,5′-Bis(trifluoromethyl)phenyl)-3,4-dimethoxy-6,7-dihydro-5H-benzo[7]annulene]
GI50 ([1]; Homo sapiens): 31.1 µM
GI50 ([2]; Homo sapiens): 25.5 µM
GI50 ([3]; Homo sapiens): 52.1 µM
